Results on eleven compounds are retold here after ChEMBL document CHEMBL5230144, “Synthesis and Biological Evaluation of Celastrol Derivatives with Improved Cytotoxic Selectivity and Antitumor Activities” (J Nat Prod, 2021).

Data set [1] concerns the target T1, Heat shock protein HSP 90-beta/Hsp90 co-chaperone Cdc37 (Homo sapiens, UniProt P08238+Q16543). The data set can be described thus: Disruption of His-tagged full length HSP90 (unknown origin)/GST-tagged Cdc37 (unknown origin) measured after 1 hr by HTRF method. The format is protein-complex assay. Put shortly:
(§1)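 HTRF in PBS with […], pH 7.3: His-tagged full-length Hsp90 and GST-tagged Cdc37 (each 250 nM final) with compound, 37 °C for 1 h. Anti-GST-Cryptate and anti-6His-XL665 then added for 0.5 h at 37 °C. Time-resolved fluorescence read at ex 320 nm, em 665/620 nm; ratio (665/620) × 10 000.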

Data set [2] deals with A549. Briefly: cells. The following applies: Homo sapiens, A549, 48 h.
Data set [3] is described as follows: Toxicity in nude mouse xenografted with human MDA-MB-231 cells assessed as decrease of red blood cells at 10 mg/kg, po measured after 26 days. The format is organism-based. The following applies: in vivo, 624 h, time 26 day. The essentials:
(§2)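 Female athymic nude mice (5–6 weeks) bore MDA-MB-231 xenografts and were randomized (n = 6) at a mean tumor volume of about 100 mm³. They received 10 mg/kg orally, with vehicle and carboplatin (10 mg/kg) groups. On the final day of administration, a routine blood examination counted white blood cells, red blood cells and platelets, compared against vehicle.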
A general note: A xenograft is tissue or cells of one species grown in another, often human tumour cells in immunodeficient mice.

In data set [4] the test system is MDA-MB-231. Briefly: cells. The following applies: Homo sapiens, MDA-MB-231, 48 h.
Data set [5] deals with HUVEC. Briefly: Antimigratory activity against human HUVEC cells assessed as inhibition of cell migration at 0.1 uM measured after 12 to 24 hrs by wound scratch assay. It is filed as functional, cell-based. The following applies: time 12-24 hrs. Put shortly:
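HUVEC monolayers were scratched and treated, with wound closure imaged at 0, 12 and 24 h. Migration was quantified as a migration ratio relative to 0 h.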

Data set [6] is described as follows: Toxicity in nude mouse xenografted with human MDA-MB-231 cells assessed as damage to lungs at 10 mg/kg, po measured after 26 days by Hand E staining method. It is filed as organism-based. The following applies: in vivo, 624 h, time 26 day. Put shortly: (§3)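 Female athymic nude mice (5–6 weeks) bore MDA-MB-231 xenografts and were randomized (n = 6) once tumors averaged about 100 mm³. They were dosed orally at 10 mg/kg, alongside vehicle and carboplatin (10 mg/kg) groups. On the last day of administration, heart, liver, lungs and kidneys were examined by HE staining.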

Data set [7] in a line: Cytotoxicity against human mesenchymal bone marrow stem cells measured after 48 hrs by MTT assay. It is filed as toxicity, cell-based. Background: Formazan colour is commonly taken as a measure of viable cells.
The target of data set [8] is T1, Heat shock protein HSP 90-beta/Hsp90 co-chaperone Cdc37. The data set can be described thus: Disruption of His-tagged full length HSP90 (unknown origin)/GST-tagged Cdc37 (unknown origin) at 50 uM measured after 1 hr by HTRF method. The format is protein-complex assay. The essentials: as §1
In data set [9] the test system is MCF7. The data set can be described thus: cells. The following applies: Homo sapiens, MCF7, 48 h.
Data set [10] in a line: Toxicity in nude mouse xenografted with human MDA-MB-231 cells assessed as decrease of white blood cells at 10 mg/kg, po measured after 26 days. It is filed as organism-based. The following applies: in vivo, 624 h, time 26 day. Put shortly:
as §2

The nature of data set [11]: Toxicity in nude mouse xenografted with human MDA-MB-231 cells assessed as damage to heart at 10 mg/kg, po measured after 26 days by Hand E staining method. It is filed as organism-based. The following applies: in vivo, 624 h, time 26 day. The essentials: as §3
A short description of data set [12]: Toxicity in nude mouse xenografted with human MDA-MB-231 cells assessed as damage to kidney at 10 mg/kg, po measured after 26 days by Hand E staining method. It is filed as organism-based. The following applies: in vivo, 624 h, time 26 day. The essentials: as §3
For data set [13], the system named is KB. Briefly: cells. The following applies: Homo sapiens, 48 h.
Data set [14] can be described thus: Toxicity in nude mouse xenografted with human MDA-MB-231 cells assessed as decrease of platelets at 10 mg/kg, po measured after 26 days. It is filed as organism-based. The following applies: in vivo, 624 h, time 26 day. Put shortly:
as §2

A short description of data set [15]: Toxicity in nude mouse xenografted with human MDA-MB-231 cells assessed as damage to liver at 10 mg/kg, po measured after 26 days by Hand E staining method. It is filed as organism-based. The following applies: in vivo, 624 h, time 26 day. The essentials:
as §3

Data set [16] is described as follows: Toxicity in nude mouse xenografted with human MDA-MB-231 cells assessed as decrease of body weight at 10 mg/kg, po measured after 26 days. The format is organism-based. The following applies: in vivo, 624 h, time 26 day. Put shortly:
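Female athymic nude mice, 5−6 weeks old, carrying MDA-MB-231 xenografts; randomized at about 100 mm³ tumor volume, n = 6 per group. Groups were vehicle, carboplatin 10 mg/kg, celastrol 10 mg/kg and test compound 10 mg/kg oral. Body weight tracked from day 16 to day 26; blood counts taken on the last day.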

pIC50: −log10 of the molar value. Calls of active or inactive are those of the source. The rule behind the calls is not given here.

T1 sequence (P08238 whole entry): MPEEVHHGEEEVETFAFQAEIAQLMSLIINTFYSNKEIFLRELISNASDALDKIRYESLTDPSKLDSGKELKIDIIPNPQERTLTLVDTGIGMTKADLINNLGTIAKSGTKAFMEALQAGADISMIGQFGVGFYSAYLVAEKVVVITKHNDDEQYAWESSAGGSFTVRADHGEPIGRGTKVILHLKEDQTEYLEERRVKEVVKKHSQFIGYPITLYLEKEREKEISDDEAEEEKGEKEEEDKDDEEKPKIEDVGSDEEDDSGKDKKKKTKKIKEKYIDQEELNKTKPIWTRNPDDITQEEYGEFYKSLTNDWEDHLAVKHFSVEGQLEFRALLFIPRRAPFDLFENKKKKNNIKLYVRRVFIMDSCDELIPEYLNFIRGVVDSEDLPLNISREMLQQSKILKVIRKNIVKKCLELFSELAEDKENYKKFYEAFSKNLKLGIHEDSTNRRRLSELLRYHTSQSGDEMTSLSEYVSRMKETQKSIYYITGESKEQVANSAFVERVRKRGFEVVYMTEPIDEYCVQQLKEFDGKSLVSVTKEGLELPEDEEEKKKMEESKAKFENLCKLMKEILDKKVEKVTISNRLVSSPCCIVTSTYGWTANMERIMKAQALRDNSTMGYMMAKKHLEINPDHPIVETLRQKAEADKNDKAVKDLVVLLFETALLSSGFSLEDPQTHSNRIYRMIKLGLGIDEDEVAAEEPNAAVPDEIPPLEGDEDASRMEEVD
T1 sequence (Q16543 whole entry): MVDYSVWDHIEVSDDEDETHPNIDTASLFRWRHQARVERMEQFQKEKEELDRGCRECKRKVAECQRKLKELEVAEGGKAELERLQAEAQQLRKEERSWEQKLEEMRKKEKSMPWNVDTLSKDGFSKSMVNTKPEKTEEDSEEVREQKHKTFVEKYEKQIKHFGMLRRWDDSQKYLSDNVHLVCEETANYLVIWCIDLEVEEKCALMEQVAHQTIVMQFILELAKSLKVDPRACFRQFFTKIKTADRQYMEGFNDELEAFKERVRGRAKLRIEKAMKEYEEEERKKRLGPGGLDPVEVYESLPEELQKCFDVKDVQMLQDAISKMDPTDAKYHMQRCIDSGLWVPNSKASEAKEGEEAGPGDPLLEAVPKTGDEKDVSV

Usually pIC50 stands for the IC50 on a negative log10 scale, so that one unit is a factor of ten. Low values mean a high IC50, high ones a low IC50. In data set [1], `CC1=C(O)C(=O)C=C2C1=CC=C1[C@@]2(C)CC[C@@]2(C)[C@@H]3C[C@](C)(C(=O)OCc4cccc(C)c4)CC[C@]3(C)CC[C@]12C` had a negative logarithm of the IC50 (pIC50) of 5.21.
The compound `C#CCOC(=O)[C@]1(C)CC[C@]2(C)CC[C@]3(C)C4=CC=C5C(=CC(=O)C(O)=C5C)[C@]4(C)CC[C@@]3(C)[C@@H]2C1` showed a negative-log IC50 (pIC50) in data set [1] of 5.77.
The IC50 is the concentration at which inhibition is half-maximal. Lower therefore signals greater potency. The term inhibition denotes the percentage by which the read-out fell short of the control. For `CC1=C(O)C(=O)C=C2C1=CC=C1[C@@]2(C)CC[C@@]2(C)[C@@H]3C[C@](C)(C(=O)O)CC[C@]3(C)CC[C@]12C` [CELASTROL], the negative-log IC50 (pIC50) in data set [2] is 5.74; in data set [4], 6.05; in data set [9], 5.92; in [13], 5.77. Besides, the Activity result in data set [3], in data set [6], in data set [10], in data set [11], in data set [12] and in [14] was “Toxic” each time. The Activity entry in [15] is given as “Toxic”. The outcome in data set [5] was inactive. The compound also came in with an IC50 at 48 h in [7] of 700 nM. The compound also yielded an inhibition in data set [8] of 82.3%.
As for `CC1=C(O)C(=O)C=C2C1=CC=C1[C@@]2(C)CC[C@@]2(C)[C@@H]3C[C@](C)(C(=O)OCC4CCCCC4)CC[C@]3(C)CC[C@]12C`, the pIC50 in [1] is 5.54.
In the case of `COCCOC(=O)[C@]1(C)CC[C@]2(C)CC[C@]3(C)C4=CC=C5C(=CC(=O)C(O)=C5C)[C@]4(C)CC[C@@]3(C)[C@@H]2C1`, the negative-log IC50 (pIC50) in data set [1] is 5.17.
On the same count and under the same terms, in the case of `CC1=C(O)C(=O)C=C2C1=CC=C1[C@@]2(C)CC[C@@]2(C)[C@@H]3C[C@](C)(C(=O)OCc4ccccc4C)CC[C@]3(C)CC[C@]12C` it was 5.00.
For the compound `C#CCOC(=O)[C@]1(C)CC[C@]2(C)CC[C@]3(C)C4=CC=C5C(=CC(=O)C(OC(=O)N6CCC(N7CCCCC7)CC6)=C5C)[C@]4(C)CC[C@@]3(C)[C@@H]2C1`, the Activity entry was “Non-Toxic” in [3]; “Non-Toxic” in data set [6]; “Non-Toxic” in data set [10]; “Non-Toxic” in data set [11]; “Non-Toxic” in data set [12]; “Toxic” in data set [16]. In addition, the Activity entry in [14] and in data set [15] was “Non-Toxic” each time. This compound also had a pIC50 in [4] of 6.70. In data set [7], this compound returned an IC50 at 48 h of 2800 nM.
Consider `CC1=C(O)C(=O)C=C2C1=CC=C1[C@@]2(C)CC[C@@]2(C)[C@@H]3C[C@](C)(C(=O)OCc4ccccc4)CC[C@]3(C)CC[C@]12C`, for which the negative-log IC50 (pIC50) in [2] is 5.89; in data set [4], 6.40; in data set [9] it was 6.15; in data set [13] it was 6.22; in data set [1], 5.62. Also, half-maximal inhibition in [7] (IC50 at 48 h) required 1000 nM. Besides, the inhibition in data set [8] amounted to 90.1%.
On to `CC1=C(O)C(=O)C=C2C1=CC=C1[C@@]2(C)CC[C@@]2(C)[C@@H]3C[C@](C)(C(=O)OCCCl)CC[C@]3(C)CC[C@]12C`, for which the negative-log IC50 (pIC50) was 5.20 in data set [2], 6.10 in [4], 5.74 in data set [9] and 5.72 in data set [13]. Further, the inhibition in [8] is 87%.
For `CCCCOC(=O)[C@]1(C)CC[C@]2(C)CC[C@]3(C)C4=CC=C5C(=CC(=O)C(O)=C5C)[C@]4(C)CC[C@@]3(C)[C@@H]2C1` the same measures were 5.89, 6.05, 6.22, 6.22 and 86%.
For `COCCCOC(=O)[C@]1(C)CC[C@]2(C)CC[C@]3(C)C4=CC=C5C(=CC(=O)C(O)=C5C)[C@]4(C)CC[C@@]3(C)[C@@H]2C1` the same measures were 6.00, 6.40, 6.22, 6.22 and 88.8%.
